Key:
Leishmania major = assay: Antileishmanial activity against Leishmania major by AlamarBlue assay; assay type: functional; details: read-out: LD50 (the source's name)
SF-295 = assay: Cytotoxicity against human SF295 cells by colorimetric method; assay type: functional, cell-based
Leishmania donovani = assay: Antileishmanial activity against Leishmania donovani by AlamarBlue assay; assay type: functional, organism-based
Summary of the method: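 Microplate Alamar Blue (MABA) growth-inhibition assay on *L. donovani*, with amphotericin B and pentamidine as reference drugs.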

MDA-MB-435 = assay: Cytotoxicity against human MDA-MB-435 cells by colorimetric method; assay type: functional, cell-based
[1] = Cytotoxicity against human lymphocytes by colorimetric method; assay type: cell-based; details: Lymphocyte
[2] = Cytotoxicity against human HCT8 cells by colorimetric method; assay type: functional, cell-based; details: HCT-8
HL-60 = assay: Cytotoxicity against human HL60 cells by colorimetric method; assay type: functional, cell-based
PC-3 = assay: Cytotoxicity against human PC3 cells by colorimetric method; assay type: functional, cell-based

`CC(=O)O[C@H]1C2=COC(C)=CC2=C(C=O)C(=O)[C@]1(C)OC(C)=O` gave an LC50 (Leishmania major) of 19.8 µM, an IC50 (SF-295) of 26.3 µM and an IC50 (Leishmania donovani) of 59.3 µM. For the same compound, the IC50 (MDA-MB-435) was 26.9 µM, the IC50 [1] was > 78 µM and the IC50 [2] was 13.9 µM. For the same compound, the IC50 (HL-60) was 22.1 µM.

Compound `COc1cccc2c1C(=O)c1c(O)c3c(c(O)c1C2=O)C[C@@](O)(C(=O)CO)C[C@@H]3O[C@H]1C[C@H](N)[C@H](O)[C@H](C)O1` [DOXORUBICIN] has an IC50 (PC-3) of 0.41 µM, an IC50 (SF-295) of 0.7 µM and an IC50 (MDA-MB-435) of 1.51 µM. It also gave an IC50 [1] of 0.7 µM.

With `COc1cc2oc(C)cc(=O)c2c(O)c1C` the IC50 (PC-3) was > 113 µM, the LC50 (Leishmania major) was 39.9 µM and the IC50 (SF-295) was > 113 µM. For the same compound, the IC50 (Leishmania donovani) was > 181 µM, the IC50 (MDA-MB-435) was > 113 µM and the IC50 [1] was > 113 µM. The IC50 [2] was > 113 µM and the IC50 (HL-60) was > 113 µM.

With `COc1cc2oc(C)cc(=O)c2c(O)c1OC` [STELLATIN] the IC50 (PC-3) was 20.5 µM, the LC50 (Leishmania major) was 34.5 µM and the IC50 (SF-295) was > 105 µM. The IC50 (Leishmania donovani) was > 169 µM, the IC50 (MDA-MB-435) was > 105 µM and the IC50 [1] was > 105 µM. The IC50 [2] was > 105 µM and the IC50 (HL-60) was > 105 µM.

In the case of `CC(=O)O[C@H]1C2=COC(C)=CC2=C(CC2=C3C=C(C)OC=C3[C@H](OC(C)=O)[C@@](C)(OC(C)=O)C2=O)C(=O)[C@]1(C)OC(C)=O`, the IC50 (PC-3) is reported as 33.3 µM, the IC50 (SF-295) is reported as > 42 µM and the IC50 (MDA-MB-435) is reported as > 42 µM. The IC50 [1] was > 42 µM, the IC50 [2] was > 42 µM and the IC50 (HL-60) was > 42 µM.

With `CC1=CC2=C(Cc3c(O)c(C)c4c(c3O)C(=O)OC(C)C4)C(=O)[C@](C)(O)[C@@H](O)C2=CO1` (stereo partly drawn) the IC50 (PC-3) was 7.1 µM, the LC50 (Leishmania major) was 21.7 µM and the IC50 (SF-295) was > 58 µM. For the same compound, the IC50 (MDA-MB-435) was > 58 µM, the IC50 [1] was > 58 µM and the IC50 [2] was > 58 µM. The IC50 (HL-60) was > 58 µM.

Work on `CN[C@@H]1[C@@H](O)[C@@H](O[C@@H]2[C@@H](O)[C@H](O[C@H]3O[C@H]([C@@H](C)O)[C@@H](O)[C@H](O)[C@H]3N)[C@@H](N)C[C@H]2N)OC[C@]1(C)O` [GENETICIN] yielded an LC50 (Leishmania major) of 3.43 µM.

For `CC1=CC2=C(C=O)C(=O)[C@](C)(O)[C@@H](O)C2=CO1`, the LC50 (Leishmania major) was 20.5 µM, the IC50 (SF-295) was 28 µM and the IC50 (Leishmania donovani) was 80.5 µM. The IC50 (MDA-MB-435) was 34.3 µM, the IC50 [1] was > 113 µM and the IC50 [2] was 12.9 µM. The IC50 (HL-60) was 38.8 µM.

In the case of `C[C@@H]1[C@H](O)[C@@H](C)/C=C/C=C/C=C/C=C/C=C/C=C/C=C/[C@H](O[C@@H]2O[C@H](C)[C@@H](O)[C@H](N)[C@@H]2O)C[C@@H]2O[C@](O)(C[C@@H](O)C[C@@H](O)[C@H](O)CC[C@@H](O)C[C@@H](O)CC(=O)O[C@H]1C)C[C@H](O)[C@H]2C(=O)O` [AMPHOTERICIN B], the IC50 (Leishmania donovani) is reported as 0.14 µM.

With `CC1=CC2=C(CC3=C4C=C(C)OC=C4[C@H](O)[C@@](C)(O)C3=O)C(=O)[C@](C)(O)[C@@H](O)C2=CO1` the IC50 (PC-3) was 10 µM, the LC50 (Leishmania major) was 28.5 µM and the IC50 (SF-295) was > 58 µM. The IC50 (Leishmania donovani) was > 93.4 µM, the IC50 (MDA-MB-435) was > 58 µM and the IC50 [1] was > 58 µM. The IC50 [2] was > 58 µM and the IC50 (HL-60) was > 58 µM.

For `COc1cc2oc(CO)cc(=O)c2c(O)c1C`, the IC50 (PC-3) was > 105 µM, the IC50 (SF-295) was > 105 µM and the IC50 (MDA-MB-435) was > 105 µM. The IC50 [1] was > 105 µM, the IC50 [2] was > 105 µM and the IC50 (HL-60) was > 105 µM.
